Experimental data gathered from unrelated publications.
Lines come from different studies, so protocols differ.
CDK9 with cyclin T1: Cyclin-dependent kinase 9, with cyclin T1 (CDK9, Homo sapiens, UniProt P50750)
AKT1: RAC-alpha serine/threonine-protein kinase (AKT1, Homo sapiens, UniProt P31749)
FABP4: Fatty acid-binding protein, adipocyte (FABP4, Homo sapiens, UniProt P15090)
CYP2C9: Cytochrome P450 2C9 (CYP2C9, Homo sapiens, UniProt P11712)
TNKS: Poly [ADP-ribose] polymerase tankyrase-1 (TNKS, Homo sapiens, UniProt O95271)
DPP4: Dipeptidyl peptidase 4 (DPP4, Homo sapiens, UniProt P27487)
SLC22A13: SLC22A13 (Homo sapiens, UniProt Q9Y226)
MAPK3: Mitogen-activated protein kinase 3 (MAPK3, Homo sapiens, UniProt P27361)

Cc1cc2c(C(N)=O)c(N)n(-c3c(C)ccc(O)c3C)c2nc1C
IC50 (Proto-oncogene tyrosine-protein kinase Src (SRC, Homo sapiens, UniProt P12931); enzyme activity, inhibitor, TR-FRET): 6.4 nM

CN(C)C(=O)c1cc2cnc(Nc3ccc(-c4ccc5c(=O)cc(N6CCNCC6)oc5c4)cc3)nc2n1C1CCCC1
IC50 (CDK9 with cyclin T1; enzyme activity, inhibitor, radiometric): 6.2 nM

OC1(c2ccc(-c3ccnc4[nH]cc(F)c34)cc2)CCCNCC1 (centres unmarked)
IC50 (AKT1; target engagement in cells, BRET): 34500 nM

CN(C)C(=O)c1cc2cnc(Nc3ccc(-c4cccc5c(=O)cc(N6CCNCC6)oc45)cc3)nc2n1C1CCCC1
IC50 (CDK9 with cyclin T1; enzyme activity, inhibitor, radiometric): 13.3 nM

CCCCCCCC(=O)O
IC50 (FABP4; ligand displacement, fluorescence; pH 7.5): 32700 nM

CN(C)C(=O)c1cc2cnc(Nc3ccc(-c4ccc5c(=O)cc(N6CCOCC6)oc5c4)cc3)nc2n1C1CCCC1
IC50 (CDK9 with cyclin T1; enzyme activity, inhibitor, radiometric): 4.4 nM

Fc1c[nH]c2nccc(-c3ccc(C4CCNCC4)cc3)c12
IC50 (AKT1; enzyme activity, inhibitor, radiometric): 895 nM

C=CCn1c(=O)c2cnc(Nc3ccc(N4CCN(C)CC4)cc3)nc2n1-c1ccc2c(n1)[C@@](O)(CC)CC2
IC50 (CYP2C9; enzyme activity, inhibitor): 50000 nM

CCCCCCCCCCCCCC(=O)O
IC50 (FABP4; ligand displacement, fluorescence; pH 7.5): 1340 nM

CC(C)(O)c1ccc(-c2nc3cc(NC(=O)c4ccc(-c5ccccc5)nc4)ccc3c(=O)[nH]2)cc1
IC50 (TNKS; enzyme activity, inhibitor): 528 nM

Cc1nc2n(c(=O)c1CCN1CCC(c3noc4cc(F)ccc34)CC1)CCCC2O (centres unmarked)
IC50 (DPP4; enzyme activity, inhibitor, absorbance): 48900 nM

CCc1oc2ccccc2c1C(=O)c1cc(Br)c(O)c(Br)c1
IC50 (SLC22A13; transporter uptake, inhibitor, radiometric; oocytes): 12500 nM

Nc1ncnc2c1ncn2[C@@H]1O[C@H](CSCC[C@H](N)C(=O)O)[C@@H](O)[C@H]1O
IC50 (Histone-lysine N-methyltransferase SETDB1 (SETDB1, Homo sapiens, UniProt Q15047); enzyme activity, inhibitor): 2210 nM

CC(=O)N1C(=O)NC(C)=C(C(=O)OCc2ccccc2)C1c1cccc([N+](=O)[O-])c1 (racemic)
IC50 (Voltage-dependent T-type calcium channel subunit alpha-1H (CACNA1H, Homo sapiens, UniProt O95180); ion current, inhibitor, patch clamp): 3600 nM

NC/C(=C\F)COc1cccc(Cn2c(=S)[nH]c(=O)c3[nH]cnc32)c1
IC50 (Myeloperoxidase (Mus musculus, UniProt P11247); enzyme activity, inhibitor): 100 nM

OC1(c2ccc(-c3ccnc4[nH]cc(F)c34)cc2)CCCNC1 (centres unmarked)
IC50 (AKT1; enzyme activity, inhibitor, radiometric): 383 nM

COc1ccc(-c2coc3cc(O)ccc3c2=O)cc1O
IC50 (CYP2C9; enzyme activity, inhibitor; human, liver microsomes; 15 min): 13300 nM

CCc1oc2cc(F)c(F)cc2c1C(=O)c1cc(Br)c(O)c(Br)c1
IC50 (SLC22A13; transporter uptake, inhibitor, radiometric; oocytes): 9700 nM

COc1cc(Cl)ncc1C(=O)Nc1ccc2c(=O)[nH]c(-c3ccc(C(C)(C)O)cc3)nc2c1
IC50 (TNKS; enzyme activity, inhibitor): 303 nM

COc1ccc(-c2cc(=O)c3ccc(Nc4ncc5cc(C(=O)N(C)C)n(C6CCCC6)c5n4)cc3o2)cc1
IC50 (CDK9 with cyclin T1; enzyme activity, inhibitor, radiometric): 0.76 nM

CC(C)(O)c1ccc(-c2nc3cc(NC(=O)c4cnc(Oc5ccccc5)nc4)ccc3c(=O)[nH]2)cc1
IC50 (TNKS; enzyme activity, inhibitor): 392 nM

CN(C)C(=O)c1cc2cnc(Nc3cc(C(F)(F)F)c(-c4ccc5c(=O)cc(N6CCOCC6)oc5c4)cn3)nc2n1C1CCCC1
IC50 (CDK9 with cyclin T1; enzyme activity, inhibitor, radiometric): > 10000 nM

CCCCCCCCC(=O)O
IC50 (FABP4; ligand displacement, fluorescence; pH 7.5): 30000 nM

Cc1c(N2CCOCC2)oc2c(-c3ccc(Nc4ncc5cc(C(=O)N(C)C)n(C6CCCC6)c5n4)cc3F)cccc2c1=O
IC50 (CDK9 with cyclin T1; enzyme activity, inhibitor, radiometric): 338 nM

Cc1ccc(OCC(=O)N[C@@H](Cc2c[nH]c3ccccc23)C(=O)OC(C)C)cc1
IC50 (CYP2C9; enzyme activity, inhibitor; human, liver microsomes; 30 min): > 50000 nM

COc1ccc(-c2oc3cc(Nc4ncc5cc(C(=O)N(C)C)n(C6CCCC6)c5n4)ccc3c(=O)c2F)cc1
IC50 (CDK9 with cyclin T1; enzyme activity, inhibitor, radiometric): 27.6 nM

CNS(=O)(=O)c1ccc(Nc2ncc3cc(Cl)c(=O)n(C4CCCC4)c3n2)c(C)c1
IC50 (CDK9 with cyclin T1; enzyme activity, inhibitor, radiometric): > 10000 nM

C[C@]12CC[C@@H]3c4ccc(O)cc4C[C@@H](CCCCCCCCC[S+]([O-])CCCC(F)(F)C(F)(F)F)[C@H]3[C@@H]1CC[C@@H]2O (some centres unmarked)
IC50 (DPP4; enzyme activity, inhibitor, absorbance): 66300 nM

O=C(CCCCc1ccc(CO)cc1)C(F)(F)C(F)(F)F
IC50 (Phospholipase A2 group V (PLA2G5, Homo sapiens, UniProt P39877); enzyme activity, inhibitor): 228000 nM

O=C(Nc1ccc2[nH]nc(-c3ccncc3)c2c1)[C@@H]1CCN(CC(=O)N2CCN(c3ccc(-c4ncccn4)cc3)CC2)C1
IC50 (MAPK3; enzyme activity, inhibitor): 4.99 nM

CNS(=O)(=O)c1ccc(Nc2ncc(C(F)(F)F)c(N3CCC[C@](C)(O)C3)n2)c(C)c1
IC50 (CDK9 with cyclin T1; enzyme activity, inhibitor, radiometric): > 10000 nM

Cc1cc(-c2ccnc3[nH]cc(F)c23)cc(F)c1[C@@]1(O)[C@H](C)CN(C(=O)CN)C[C@@H]1C
IC50 (AKT1; enzyme activity, inhibitor, radiometric): 165 nM

COc1cc(C(=O)NS(=O)(=O)c2ccccc2C)ccc1Cc1cn(C)c2ccc(NC(=O)OC3CCCC3)cc12
IC50 (Protein disulfide-isomerase A3 (PDIA3, Homo sapiens, UniProt P30101); enzyme activity, inhibitor): 25000 nM

CNS(=O)(=O)c1ccc(Nc2ncc(C(F)(F)F)c([C@H]3CC[C@@](C)(O)CC3)n2)c(C)c1
IC50 (CDK9 with cyclin T1; enzyme activity, inhibitor, radiometric): > 10000 nM

Clc1ccc(C2(c3ccc(-c4ccnc5[nH]ccc45)cc3)CCNCC2)cc1
IC50 (AKT1; target engagement in cells, BRET): 46 nM

CN(C)C(=O)c1cc2cnc(Nc3cc(C(F)(F)F)c(-c4cccc5c(=O)cc(N6CCOCC6)oc45)cn3)nc2n1C1CCCC1
IC50 (CDK9 with cyclin T1; enzyme activity, inhibitor, radiometric): > 10000 nM

CCCCCCCCCCC(=O)O
IC50 (FABP4; ligand displacement, fluorescence; pH 7.5): 2250 nM

O=C(O)CCC(=O)OCCN(Cc1ccc(Oc2ccc([N+](=O)[O-])cc2)cc1)C(=O)C(Cl)Cl
IC50 (MAPK3; enzyme activity, inhibitor, ADP detection): 2690 nM

CC1CNCCC1(O)c1ccc(-c2ccnc3[nH]cc(F)c23)cc1 (centres unmarked)
IC50 (AKT1; enzyme activity, inhibitor, radiometric): 132 nM

CCc1ccc(Cn2nnc3c4ccc(F)cc4c(=O)[nH]c32)cc1
IC50 (TNKS; enzyme activity, inhibitor, fluorescence): 126 nM

Cc1cc(-c2ccnc3[nH]cc(F)c23)cc(F)c1[C@@]1(O)[C@H](C)CN(C2COC2)C[C@@H]1C
IC50 (AKT1; enzyme activity, inhibitor, radiometric): 698 nM

CCCCCCC(=O)O
IC50 (FABP4; ligand displacement, fluorescence; pH 7.5): 348000 nM

OC1(c2ccc(-c3ccnc4[nH]cc(F)c34)cc2)CCNC1 (centres unmarked)
IC50 (AKT1; enzyme activity, inhibitor, radiometric): 475 nM

CC(C)(O)c1ccc(-c2nc3cc(NC(=O)c4cnc(OCc5ccccc5)nc4)ccc3c(=O)[nH]2)cc1
IC50 (TNKS; enzyme activity, inhibitor): 6360 nM
